From ChEMBL document CHEMBL3244046, “Cardenolide analogues. 7. Synthesis and biological activity of some new steroidal guanylhydrazones” (J Med Chem, 1978)
Calls of active or inactive are those of the source.

Legend:
[1] = tested on: Left cardiac atrium; test: Inotropic activity in guinea pig left atrium assessed as change in isometric force of contraction at 5 X 10^-5 M relative to control; format: functional, Cavia porcellus
Outline: (§1)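 Guinea pig left auricle in Krebs-Henseleit, 32 °C, gassed O2/5% CO2, resting tension about 1 g. Paced with 10-ms rectangular pulses at 100/min, voltage 20% above threshold. Cumulative dose-response curves up to 10⁻⁴ M. Isometric contraction changes computed against control atria.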

[2] = tested on: Left cardiac atrium; test: Negative inotropic activity in guinea pig left atrium assessed as isometric force of contraction at 10^-8 to 10^-4 M relative to control; format: functional, tissue-based; details: Cavia porcellus; outline: as §1
[3] = organism: Cavia porcellus; test: Inhibition of Na(+)/K(+) ATPase-mediated phosphohydrolase activity in guinea pig myocardium at 5 X 10^-5 M after 30 mins relative to control; format: tissue-based
Outline: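 Crude membranes from guinea pig myocardium (5-10 units activity; unit = µmol Pi liberated/mg protein/h) incubated 37 °C, 30 min. Substrate consumption under 15% without drug. Dose-response curves over 10⁻⁸–10⁻⁴ M, duplicate determinations; values read from curves.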

[4] = organism: Cavia porcellus; test: Inhibition of ouabain-insensitive Mg(2+)-ATPase-mediated phosphohydrolase activity in guinea pig myocardium at 5 X 10^-5 M after 30 mins relative to control; format: tissue-based
Outline: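 Guinea pig myocardial crude membranes (5-10 units; µmol Pi/mg protein/h), assayed without Na+ and K+ (ouabain-insensitive activity), with and without drug, 37 °C for 30 min. Substrate use under 15% in drug-free controls. Drug tested 10⁻⁸–10⁻⁴ M in duplicate; values taken from dose-response curves.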

[5] = organism: Cavia porcellus; test: Inhibition of Na(+)/K(+) ATPase-mediated phosphohydrolase activity in guinea pig myocardium at 2 X 10^-6 M after 30 mins relative to control; format: tissue-based
Outline: (§2)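 Crude guinea pig myocardial membrane preparation (5-10 units each enzyme; µmol Pi/mg protein/h), incubated 37 °C for 30 min. Substrate consumption stayed below 15%. Dose-response curves spanned 10⁻⁸–10⁻⁴ M in duplicate, and values were read from the curves.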

[6] = organism: Cavia porcellus; test: Inhibition of ouabain-insensitive Mg(2+)-ATPase-mediated phosphohydrolase activity in guinea pig myocardium at 2 X 10^-6 M after 30 mins relative to control; format: tissue-based
Outline: (§3)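 Guinea pig myocardial crude membranes were incubated 30 min at 37 °C without Na⁺ and K⁺. Ouabain-insensitive Mg²⁺-ATPase activity was measured as inorganic phosphate released (µmol/mg protein/h), with and without drug. Substrate use stayed under 15%. Dose-response curves covered 10⁻⁸–10⁻⁴ M, run in duplicate, and values were taken from the curves.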

[7] = tested on: Left cardiac atrium; test: Inotropic activity in guinea pig left atrium assessed as change in isometric force of contraction at 2 X 10^-6 M relative to control; format: functional, Cavia porcellus
Outline: (§4)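 Guinea pig left auricle in Krebs-Henseleit at 32 °C, gassed with O₂/5% CO₂ under about 1 g resting tension. Pacing used 10-ms rectangular pulses at 100/min and 20% above threshold voltage. Change in isometric contraction was referenced to control atria. Cumulative dose-response curves ran up to 10⁻⁴ M.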

[8] = organism: Cavia porcellus; test: Inhibition of ouabain-insensitive Mg(2+)-ATPase-mediated phosphohydrolase activity in guinea pig myocardium at 1 X 10^-5 M after 30 mins relative to control; format: tissue-based; outline: as §3
[9] = tested on: Left cardiac atrium; test: Toxicity in guinea pig left atrium assessed as tissue arrest at 5 X 10^-5 M relative to control; format: tissue-based, Cavia porcellus; details: 50 µM
Outline: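 Electrically paced guinea pig left auricle (Krebs-Henseleit, 32 °C, O₂/5% CO₂, about 1 g resting tension, 10-ms pulses at 100/min, 20% above threshold) given cumulative drug doses up to 10⁻⁴ M. Toxicity was scored as tissue arrest, which follows the inflection of the dose-response curve.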

[10] = organism: Cavia porcellus; test: Inhibition of Na(+)/K(+) ATPase-mediated phosphohydrolase activity in guinea pig myocardium at 1 X 10^-5 M after 30 mins relative to control; format: tissue-based; outline: as §2
[11] = tested on: Left cardiac atrium; test: Inotropic activity in guinea pig left atrium assessed as change in isometric force of contraction at 1 X 10^-5 M relative to control; format: functional, Cavia porcellus; outline: as §4

SMILES	Activity [1]	Activity [2]	inhibition [3]	Imax [4]	inhibition [4]	further results
C[C@]12CC[C@H]3[C@@H](CCC4=C[C@@H](O)CC[C@@]43C)[C@@H]1CC[C@@H]2/C=N\NC(=N)N	-18%	Active	54%	30%	–	–
C[C@]12CC[C@H](O)C[C@H]1CC[C@@H]1[C@@H]2CC[C@]2(C)[C@@H](C3=CC(=O)OC3)CC[C@]12O [DIGITOXIGENIN]	–	–	–	–	–	inhibition [5]: 60%; inhibition [6]: 0%; Activity [7]: 130%
C[C@]12CC[C@@H](O)C[C@H]1CC[C@@H]1[C@@H]2CC[C@]2(C)[C@@H](/C=N\NC(=N)N)CC[C@@H]12	-10%	Active	37%	–	45%	–
C[C@]12CC[C@H](O)C[C@H]1CC[C@@H]1[C@@H]2CC[C@]2(C)[C@@H](/C=N\NC(=N)N)CC[C@]12O	–	–	53%	–	0%	inhibition [8]: 0%; Activity [9]: Toxic; inhibition [10]: 20%; Activity [11]: 120%
C[C@]12CC[C@H](O)C[C@H]1CC[C@@H]1[C@@H]2CC[C@]2(C)[C@@H](/C=N\NC(=N)N)CC[C@@H]12	-45%	Active	55%	–	55%	–
C[C@]12CC[C@H](O)C[C@@H]1CC[C@@H]1[C@@H]2CC[C@]2(C)[C@@H](/C=N\NC(=N)N)CC[C@@H]12	-50%	Active	40%	43%	–	–
